pIC50: −log10 of the molar value. Values after ≈ are worked out from the molar mass of the structure shown.
Tests used:
[1] = target: T1, C-C chemokine receptor type 1 (Rattus norvegicus, UniProt A6I4C9); assay: Displacement of [125I]MIP-1alpha from CCR1 in rat thioglycolate-elicited peritoneal cells incubated for 60 mins
T1 sequence (A6I4C9 whole entry): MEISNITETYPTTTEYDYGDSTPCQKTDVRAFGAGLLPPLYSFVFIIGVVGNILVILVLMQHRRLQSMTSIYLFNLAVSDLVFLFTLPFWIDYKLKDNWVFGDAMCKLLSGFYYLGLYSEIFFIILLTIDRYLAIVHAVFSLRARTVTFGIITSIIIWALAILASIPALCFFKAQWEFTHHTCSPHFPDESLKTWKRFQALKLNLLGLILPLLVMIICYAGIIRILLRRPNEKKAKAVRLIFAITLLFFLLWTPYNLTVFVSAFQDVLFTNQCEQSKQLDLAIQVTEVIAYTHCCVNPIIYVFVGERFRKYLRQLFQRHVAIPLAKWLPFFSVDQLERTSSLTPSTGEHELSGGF
In short: (§1)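 Cross-species binding using human 125I-MIP-1α at 0.08 nM final. Nonspecific binding measured with excess unlabeled ligand. Incubated 60 min at room temperature, washed, air-dried, filters gamma-counted. Cells were the mouse WEHI 274.1 line, rat thioglycollate-elicited peritoneal cells, and rabbit peripheral blood mononuclear cells.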

[2] = target: C-C chemokine receptor type 5 (Homo sapiens, UniProt P51681); assay: Displacement of [125I]MIP-1beta from human CCR5 expressed in HT1080 cells by scintillation counting; format: cell-based, HT-1080
In short: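 SPA using membranes from HT1080 cells stably expressing RAGE-activated human CCR5, 10 μg protein per well, with PVT-WGA-PS beads. Compound 11-point 3-fold dilutions, 40 μM to 0.7 nM final. 125I-MIP-1β at 0.1 nM final. Incubated 4 h at room temperature, read on TopCount.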

[3] = AUC in mouse at 2.5 mg/kg, iv; format: ADME, organism-based; set-up: dose 2.5 mg/kg, route intravenous; settings: plasma
Cytochrome P450 2D6 = Cytochrome P450 2D6 (Homo sapiens, UniProt P10635); assay: Inhibition of recombinant CYP2D6 expressed in baculovirus-infected insect cells using fluorogeinc substrate; format: ADME
In short: (§2)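 Recombinant CYP Supersomes premixed with fluorogenic substrate in potassium phosphate buffer and prewarmed 30 min at 37 °C with test substance. Reaction started with NADPH-regenerating system, incubated at 37 °C, then quenched with 80% acetonitrile/20% 0.5 M TRIS-base.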

Liver microsomes [4] = assay: Stability in human liver microsomes assessed as compound remaining; format: ADME, Microsome
Liver = assay: Stability in mouse liver microsomes assessed as compound remaining; format: ADME, Microsome
Cytochrome P450 2C9 = Cytochrome P450 2C9 (Homo sapiens, UniProt P11712); assay: Inhibition of recombinant CYP2C9 expressed in baculovirus-infected insect cells using fluorogeinc substrate; format: ADME; in short: as §2
[5] = Half life in mouse at 2.5 mg/kg, iv; format: ADME, organism-based; set-up: dose 2.5 mg/kg, route intravenous; settings: in vivo
[6] = target: T2, C-C chemokine receptor type 1 (Homo sapiens, UniProt P32246); assay: Displacement of [125I]MIP-1alpha from CCR1 in human THP1 cells; format: cell-based, THP-1
T2 sequence (P32246 whole entry): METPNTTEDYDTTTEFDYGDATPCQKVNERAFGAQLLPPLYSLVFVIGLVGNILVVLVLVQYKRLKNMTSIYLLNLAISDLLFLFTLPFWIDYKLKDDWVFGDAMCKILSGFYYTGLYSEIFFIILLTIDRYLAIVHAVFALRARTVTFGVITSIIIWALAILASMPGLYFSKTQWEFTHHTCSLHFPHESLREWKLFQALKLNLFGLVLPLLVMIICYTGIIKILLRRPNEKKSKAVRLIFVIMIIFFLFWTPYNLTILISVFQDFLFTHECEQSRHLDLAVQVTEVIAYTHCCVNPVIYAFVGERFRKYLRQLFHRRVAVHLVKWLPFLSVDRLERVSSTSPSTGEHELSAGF
In short: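 THP-1 cells, 1 × 105, mixed with WGA PS SPA beads in RPMI 1640 (no phenol red) with 50 mM HEPES, 5 mM MgCl2, 1 mM CaCl2, 0.1% BSA. Compound in 3-fold dilutions, 8 μM to 140 pM final. [125I]-MIP-1α at 0.1 nM final. Incubated 12 h at room temperature, imaged by LEADseeker. Duplicates; IC50 from four-parameter logistic fit after nonspecific correction.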

[7] = Clearance in mouse at 2.5 mg/kg, iv; format: ADME, organism-based; set-up: dose 2.5 mg/kg, route intravenous; settings: in vivo
Cytochrome P450 2C19 = Cytochrome P450 2C19 (Homo sapiens, UniProt P33261); assay: Inhibition of recombinant CYP2C19 expressed in baculovirus-infected insect cells using fluorogeinc substrate; format: ADME; in short: as §2
Chemokine receptor = target: T3, Chemokine receptor (Oryctolagus cuniculus, UniProt Q9MYJ9); assay: Displacement of [125I]MIP-1alpha from CCR1 in rabbit PBMCs incubated for 60 mins; in short: as §1
T3 sequence (Q9MYJ9 whole entry): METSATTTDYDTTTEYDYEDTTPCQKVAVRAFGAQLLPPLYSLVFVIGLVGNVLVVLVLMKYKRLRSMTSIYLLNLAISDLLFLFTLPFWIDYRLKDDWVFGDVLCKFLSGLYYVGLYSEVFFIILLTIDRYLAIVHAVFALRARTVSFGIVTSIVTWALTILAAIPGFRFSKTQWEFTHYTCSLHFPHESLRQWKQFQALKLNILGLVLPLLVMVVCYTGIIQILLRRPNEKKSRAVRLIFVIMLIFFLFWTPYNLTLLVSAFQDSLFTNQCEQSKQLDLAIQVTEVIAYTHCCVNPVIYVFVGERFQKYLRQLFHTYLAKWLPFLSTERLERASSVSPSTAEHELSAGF

[8] = target: Voltage-gated inwardly rectifying potassium channel KCNH2 (Homo sapiens, UniProt Q12809); assay: Inhibition of human ERG expressed in HEK293 cells assessed as reduction in peak tail current by whole cell patch clamp assay; format: cell-based
In short: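 Whole-cell patch clamp on HEK-293 cells stably expressing the hERG α subunit. Inhibition measured on peak tail current. Aqueous buffer at pH 7.4, room temperature, no protein present.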

[9] = target: T2, C-C chemokine receptor type 1; assay: Antagonist activity at CCR1 in human THP1 cells assessed as inhibition of MIP-1alpha-induced calcium flux by FLIPR; format: functional, cell-based, THP-1
In short: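 THP-1 cells loaded with fluo-3 AM and resuspended in assay buffer containing probenecid. Calcium flux was followed on FLIPR after adding MIP-1α at 20 nM. Compound effect was taken as the change in base-to-peak excursion relative to control. Run in duplicate.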

[10] = Oral bioavailability life in mouse at 5.2 mg/kg; format: ADME, organism-based; settings: in vivo
Cytochrome P450 3A4 = Cytochrome P450 3A4 (Homo sapiens, UniProt P08684); assay: Inhibition of recombinant CYP3A4 expressed in baculovirus-infected insect cells using fluorogeinc substrate; format: ADME; in short: as §2
[11] = target: T2, C-C chemokine receptor type 1; assay: Antagonist activity at CCR1 in human THP1 cells assessed as inhibition of CK-8beta-induced calcium flux by FLIPR; format: functional, cell-based, THP-1
[12] = target: C-C chemokine receptor type 2 (Homo sapiens, UniProt P41597); assay: Displacement of [125I]MCP1 from CCR2 in human THP1 cells; format: cell-based, THP-1
[13] = target: T4, C-C chemokine receptor type 1 (Mus musculus, UniProt P51675); assay: Displacement of [125I]MIP-1alpha from CCR1 in mouse WEHI 274.1 cells incubated for 60 mins; format: cell-based; in short: as §1
T4 sequence (P51675 whole entry): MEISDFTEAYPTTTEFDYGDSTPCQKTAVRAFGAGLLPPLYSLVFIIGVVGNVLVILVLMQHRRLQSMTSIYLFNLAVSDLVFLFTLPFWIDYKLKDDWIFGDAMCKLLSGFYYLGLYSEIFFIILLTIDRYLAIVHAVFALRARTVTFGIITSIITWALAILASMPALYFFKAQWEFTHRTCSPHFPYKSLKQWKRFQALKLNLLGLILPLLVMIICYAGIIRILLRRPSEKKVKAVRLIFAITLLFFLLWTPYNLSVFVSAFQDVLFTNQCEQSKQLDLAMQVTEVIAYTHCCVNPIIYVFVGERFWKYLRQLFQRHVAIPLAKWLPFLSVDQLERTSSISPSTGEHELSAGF

[14] = Thermodynamic solubility in pH 6.5 potassium phosphate buffer by HPLC method; format: physicochemical; settings: read-out: Therm_solubility
In short: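 Thermodynamic equilibrium solubility. Compound standard dissolved in methanol, with DMSO added if needed, and mixed 1:1 with 50 mM potassium phosphate pH 6.5. Vortexed, sonicated 30 s, shaken 15−24 h at room temperature, centrifuged. Quantified by HPLC-UV at 210 or 254 nm against a calibration curve.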

[15] = target: C-C chemokine receptor type 3 (Homo sapiens, UniProt P51677); assay: Displacement of [125I]eotaxin from human CCR3 expressed in CHO CCR3/2 chimeric cells by scintillation counting; format: cell-based
In short: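 Compound 11-point 3-fold dilutions, 40 μM to 0.7 nM final. 125I-Eotaxin at 0.2 nM final. Incubated 3 h at room temperature; nonspecific binding set with 100 nM eotaxin. Duplicates.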

[16] = AUC in mouse at 5.2 mg/kg, po; format: ADME, organism-based; set-up: dose 5.2 mg/kg, route oral; settings: plasma
Liver microsomes [17] = assay: Stability in rat liver microsomes assessed as compound remaining; format: ADME, Microsome
[18] = Volume of distribution at steady state in mouse at 2.5 mg/kg, iv; format: ADME, organism-based; set-up: dose 2.5 mg/kg, route intravenous; settings: in vivo, read-out: Vdss
[19] = Cmax in mouse at 5.2 mg/kg, po; format: ADME, organism-based; set-up: dose 5.2 mg/kg, route oral; settings: in vivo
[20] = Half life in mouse at 5.2 mg/kg, po; format: ADME, organism-based; set-up: dose 5.2 mg/kg, route oral; settings: in vivo

C-C chemokine receptor type 2, sequence (P41597 whole entry): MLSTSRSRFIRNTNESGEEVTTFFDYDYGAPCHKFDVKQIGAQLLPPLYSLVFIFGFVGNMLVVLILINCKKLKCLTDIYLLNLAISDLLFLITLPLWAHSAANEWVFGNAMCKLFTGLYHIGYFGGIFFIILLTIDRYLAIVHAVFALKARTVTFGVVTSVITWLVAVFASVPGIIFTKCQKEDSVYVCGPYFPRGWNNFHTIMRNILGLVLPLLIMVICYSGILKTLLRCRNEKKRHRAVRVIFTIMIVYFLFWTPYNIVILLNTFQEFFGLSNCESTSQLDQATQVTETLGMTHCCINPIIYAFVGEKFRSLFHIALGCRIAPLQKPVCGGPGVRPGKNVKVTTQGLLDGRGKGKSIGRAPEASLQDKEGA
C-C chemokine receptor type 5, sequence (P51681 whole entry): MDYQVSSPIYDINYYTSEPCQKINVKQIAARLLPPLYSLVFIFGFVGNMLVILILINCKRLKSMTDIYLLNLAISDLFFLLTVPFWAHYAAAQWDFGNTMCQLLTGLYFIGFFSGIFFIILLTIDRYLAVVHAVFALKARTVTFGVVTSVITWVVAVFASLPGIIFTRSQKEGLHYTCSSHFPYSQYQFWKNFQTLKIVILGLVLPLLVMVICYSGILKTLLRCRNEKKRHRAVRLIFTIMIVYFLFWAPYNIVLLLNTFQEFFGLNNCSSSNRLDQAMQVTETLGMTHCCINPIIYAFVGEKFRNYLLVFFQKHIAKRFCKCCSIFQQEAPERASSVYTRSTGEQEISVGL
Cytochrome P450 2C9, sequence (P11712 whole entry): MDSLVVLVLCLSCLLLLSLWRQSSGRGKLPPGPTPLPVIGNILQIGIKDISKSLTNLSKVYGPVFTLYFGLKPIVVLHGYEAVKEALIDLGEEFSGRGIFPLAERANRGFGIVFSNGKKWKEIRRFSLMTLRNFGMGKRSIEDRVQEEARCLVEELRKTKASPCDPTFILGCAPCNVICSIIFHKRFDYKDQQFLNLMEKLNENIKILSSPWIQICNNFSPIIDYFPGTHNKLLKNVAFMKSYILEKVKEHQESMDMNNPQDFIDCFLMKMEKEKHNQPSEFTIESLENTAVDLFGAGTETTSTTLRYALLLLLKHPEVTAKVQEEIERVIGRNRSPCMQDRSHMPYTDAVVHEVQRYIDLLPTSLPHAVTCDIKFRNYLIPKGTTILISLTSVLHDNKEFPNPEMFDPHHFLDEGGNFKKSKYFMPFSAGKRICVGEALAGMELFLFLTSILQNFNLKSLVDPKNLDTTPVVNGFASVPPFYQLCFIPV
Cytochrome P450 3A4, sequence (P08684 whole entry): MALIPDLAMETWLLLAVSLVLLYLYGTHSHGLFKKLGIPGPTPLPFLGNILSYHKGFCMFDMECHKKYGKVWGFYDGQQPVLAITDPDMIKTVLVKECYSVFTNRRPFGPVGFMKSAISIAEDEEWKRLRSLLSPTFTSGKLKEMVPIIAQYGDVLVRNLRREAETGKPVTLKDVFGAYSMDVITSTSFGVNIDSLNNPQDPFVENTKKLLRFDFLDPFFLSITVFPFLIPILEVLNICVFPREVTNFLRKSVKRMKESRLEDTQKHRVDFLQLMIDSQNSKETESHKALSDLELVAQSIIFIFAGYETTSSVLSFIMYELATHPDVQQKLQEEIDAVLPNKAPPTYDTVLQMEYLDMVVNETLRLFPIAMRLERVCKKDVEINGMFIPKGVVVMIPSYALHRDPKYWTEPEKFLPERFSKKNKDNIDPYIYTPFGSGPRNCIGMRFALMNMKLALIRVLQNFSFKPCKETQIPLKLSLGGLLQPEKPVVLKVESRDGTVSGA
Cytochrome P450 2D6, sequence (P10635 whole entry): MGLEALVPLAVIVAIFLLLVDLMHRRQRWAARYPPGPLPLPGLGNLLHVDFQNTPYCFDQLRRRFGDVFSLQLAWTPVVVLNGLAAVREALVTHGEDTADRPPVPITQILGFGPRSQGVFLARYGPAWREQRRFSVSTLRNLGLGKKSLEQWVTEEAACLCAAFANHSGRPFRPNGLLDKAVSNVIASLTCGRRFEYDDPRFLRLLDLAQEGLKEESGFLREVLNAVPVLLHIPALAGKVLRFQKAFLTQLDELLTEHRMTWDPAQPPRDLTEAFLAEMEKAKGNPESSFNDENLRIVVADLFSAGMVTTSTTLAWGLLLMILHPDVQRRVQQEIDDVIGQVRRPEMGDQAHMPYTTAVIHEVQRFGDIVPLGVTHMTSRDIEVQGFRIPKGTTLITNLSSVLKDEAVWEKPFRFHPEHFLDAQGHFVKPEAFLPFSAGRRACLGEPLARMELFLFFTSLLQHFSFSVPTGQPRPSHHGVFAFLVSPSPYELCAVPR
C-C chemokine receptor type 3, sequence (P51677 whole entry, looked up): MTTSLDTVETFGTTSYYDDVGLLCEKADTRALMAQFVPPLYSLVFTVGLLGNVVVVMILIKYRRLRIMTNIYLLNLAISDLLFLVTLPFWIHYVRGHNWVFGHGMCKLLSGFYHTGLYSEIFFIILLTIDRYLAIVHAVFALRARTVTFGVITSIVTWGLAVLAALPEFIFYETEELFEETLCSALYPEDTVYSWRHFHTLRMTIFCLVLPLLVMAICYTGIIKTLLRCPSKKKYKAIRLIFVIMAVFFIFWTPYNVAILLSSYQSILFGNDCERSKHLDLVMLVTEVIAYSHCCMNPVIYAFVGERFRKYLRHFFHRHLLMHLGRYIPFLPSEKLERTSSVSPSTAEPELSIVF
Cytochrome P450 2C19, sequence (P33261 whole entry): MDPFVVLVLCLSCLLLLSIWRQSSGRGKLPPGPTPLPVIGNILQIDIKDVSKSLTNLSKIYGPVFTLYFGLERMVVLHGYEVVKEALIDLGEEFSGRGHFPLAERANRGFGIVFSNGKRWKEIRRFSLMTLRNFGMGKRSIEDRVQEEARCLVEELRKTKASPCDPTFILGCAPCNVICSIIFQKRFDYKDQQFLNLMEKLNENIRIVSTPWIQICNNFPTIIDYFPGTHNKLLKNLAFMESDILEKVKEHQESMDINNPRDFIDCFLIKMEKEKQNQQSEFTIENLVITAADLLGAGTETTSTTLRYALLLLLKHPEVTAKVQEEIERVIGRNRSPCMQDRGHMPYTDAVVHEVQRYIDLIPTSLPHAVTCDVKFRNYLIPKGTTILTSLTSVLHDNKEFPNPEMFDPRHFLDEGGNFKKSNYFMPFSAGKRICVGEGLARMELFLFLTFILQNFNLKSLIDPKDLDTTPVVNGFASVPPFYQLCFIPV
Voltage-gated inwardly rectifying potassium channel KCNH2, sequence (Q12809 whole entry): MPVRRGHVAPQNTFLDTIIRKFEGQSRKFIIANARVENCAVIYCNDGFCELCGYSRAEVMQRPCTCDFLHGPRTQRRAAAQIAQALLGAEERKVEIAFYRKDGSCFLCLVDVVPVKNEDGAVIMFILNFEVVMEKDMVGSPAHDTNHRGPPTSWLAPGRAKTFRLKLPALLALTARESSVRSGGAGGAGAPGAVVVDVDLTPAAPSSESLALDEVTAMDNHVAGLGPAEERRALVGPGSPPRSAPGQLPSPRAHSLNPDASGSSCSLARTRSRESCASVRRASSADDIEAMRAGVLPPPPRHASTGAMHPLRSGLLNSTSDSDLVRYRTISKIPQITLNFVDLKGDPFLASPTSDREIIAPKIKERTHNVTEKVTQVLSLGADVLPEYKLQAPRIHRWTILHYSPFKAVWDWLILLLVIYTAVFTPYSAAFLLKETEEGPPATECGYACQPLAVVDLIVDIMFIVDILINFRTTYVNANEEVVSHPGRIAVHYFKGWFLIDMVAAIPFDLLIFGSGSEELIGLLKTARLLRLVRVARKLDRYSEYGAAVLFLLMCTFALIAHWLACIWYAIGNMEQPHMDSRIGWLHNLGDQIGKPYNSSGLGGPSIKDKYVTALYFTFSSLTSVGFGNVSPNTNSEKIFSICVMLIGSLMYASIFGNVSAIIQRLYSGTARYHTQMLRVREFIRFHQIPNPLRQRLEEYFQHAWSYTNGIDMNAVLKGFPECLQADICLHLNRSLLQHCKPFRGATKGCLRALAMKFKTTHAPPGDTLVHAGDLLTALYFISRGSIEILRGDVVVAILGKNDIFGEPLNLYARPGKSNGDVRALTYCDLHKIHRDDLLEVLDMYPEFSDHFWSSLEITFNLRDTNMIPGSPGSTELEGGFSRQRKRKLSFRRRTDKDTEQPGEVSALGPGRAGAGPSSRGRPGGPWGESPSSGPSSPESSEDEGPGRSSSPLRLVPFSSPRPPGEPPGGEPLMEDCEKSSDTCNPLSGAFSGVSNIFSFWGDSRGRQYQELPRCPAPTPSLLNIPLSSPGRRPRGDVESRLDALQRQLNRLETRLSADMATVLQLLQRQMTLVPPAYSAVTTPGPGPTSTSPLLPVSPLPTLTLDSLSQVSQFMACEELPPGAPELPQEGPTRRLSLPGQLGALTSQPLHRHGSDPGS

CC(C)[C@@H](NC(=O)c1ccccc1)C(=O)N1CCC(c2ccc(Cl)cc2)CC1
pIC50 [1]: < 4.52 | pIC50 [2]: < 4.70 | AUC [3]: 5.9 µM·h | pIC50 (Cytochrome P450 2D6): < 4.40 | Stability (Liver microsomes [4]): 100% | Stability (Liver): 73% | pIC50 (Cytochrome P450 2C9): < 4.40 | half-life [5]: 6.9 h | pIC50 [6]: 7.55 | clearance [7]: 12.5 mL/min/kg | pIC50 (Cytochrome P450 2C19): < 4.40 | pIC50 (Chemokine receptor): 6.26 | pIC50 [8]: 5.15 | pIC50 [9]: 7.82 | bioavailability [10]: 52% | pIC50 (Cytochrome P450 3A4): < 4.40 | pIC50 [11]: 7.07 | pIC50 [12]: < 4.70 | pIC50 [13]: < 4.60 | solubility thermodynamic [14]: 1 µg/mL (≈ 2.51 µM) | pIC50 [15]: < 4.52 | AUC [16]: 6.6 µM·h | Stability (Liver microsomes [17]): 83% | Vd [18]: 4.8 L/kg | Cmax [19]: 3.1 µM | half-life [20]: 5.2 h
